Test results reported in ChEMBL document CHEMBL3763015 (Bioorg Med Chem, 2016).
The source made the active and inactive calls. No cut-off for these calls is given here.

What was measured:
[1] = molecular target: Cathepsin B (Bos taurus) (UniProt P07688); assay: Inhibition of bovine spleen cathepsin B using Z-Arg-Arg-MCA as substrate at 1 mM incubated for 10 mins
Summary of the method: (§1)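 10 mU enzyme preincubated 10 min at 40 °C in 50 mM MES pH 6.0 with 2 mM DTT and 0.1% Brij-35. Z-Arg-Arg-MCA and inhibitor in DMSO were then added and incubated 10 min at 40 °C. Reaction stopped with sodium monochloroacetate/acetate buffer, pH 4.3. Screening was at 1.0 mM inhibitor; IC50 runs used 1 nM to 1 mM.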

[2] = test system: HeLa; assay: Cytotoxicity against human HeLa cells assessed as cell death at 200 uM by […]; assay type: cell-based
Summary of the method: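 HeLa cells were grown in DMEM with 5% FBS and 1% penicillin–streptomycin. 100 μl of 5000 cells/ml was seeded and held 24 h at 37 °C, 5% CO2. Compound at 200 μM, with rotenone control, was added for 24 h. WST-8/1-methoxy PMS was added for 2 h, and absorbance read at 450 nm against 630 nm. Result reported as cell death ratio.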

[3] = molecular target: Cathepsin B (Bos taurus, UniProt P07688); assay: Inhibition of bovine spleen cathepsin B using Z-Arg-Arg-MCA as substrate incubated for 10 mins; summary of the method: as §1
[4] = molecular target: Cathepsin B (Bos taurus) (UniProt P07688); assay: Competitive inhibition of bovine spleen cathepsin B using Z-Arg-Arg-MCA as substrate incubated for 10 mins by Lineweaver-Burk plot

SMILES | inhibition [1] | Activity [2] [%] | IC50 [3] [µM] | inhibition [4]
O=C(/C=C/c1ccccc1)N[C@@H](COC(=O)CCc1ccccc1)C(=O)NC1CCCCC1 | 82% | – | – | –
COc1cccc(/C=C/C(=O)N[C@H](COC(=O)c2ccccc2)C(=O)NC2CCCCC2)c1 | 44% | – | – | –
O=C(/C=C/c1ccc(OC(=O)c2ccccc2)cc1)N[C@H](COC(=O)c1ccccc1)C(=O)NC1CCCCC1 | 19% | – | – | –
O=C(/C=C/c1ccccc1)N[C@@H](COC(=O)c1ccccc1)C(=O)NC1CCCCC1 | 34% | < 20 | – | –
COc1cc(/C=C/C(=O)N[C@H](COC(=O)c2ccccc2)C(=O)NC2CCCCC2)cc(OC)c1OC | 70% | – | 500 | –
O=C(/C=C/c1ccc(OC(=O)c2ccccc2)cc1)N[C@@H](COC(=O)c1ccccc1)C(=O)NC1CCCCC1 | 35% | < 20 | – | –
COc1cc(/C=C/C(=O)N[C@@H](COC(=O)c2ccccc2)C(=O)NC2CCCCC2)cc(OC)c1OC | 21% | < 20 | – | –
O=C(/C=C/c1ccccc1)N[C@H](COC(=O)c1ccccc1)C(=O)NC1CCCCC1 | inactive | – | – | –
COc1cc(/C=C/C(=O)N[C@H](COC(=O)c2ccccc2)C(=O)NC2CCCCC2)cc(OC)c1 | 22% | – | – | –
COc1ccccc1/C=C/C(=O)N[C@@H](COC(=O)c1ccccc1)C(=O)NC1CCCCC1 | 67% | – | 170 | Active
COc1ccc(/C=C/C(=O)N[C@@H](COC(=O)c2ccccc2)C(=O)NC2CCCCC2)cc1OC | 88% | – | – | –
COc1cc(/C=C/C(=O)N[C@@H](COC(=O)c2ccccc2)C(=O)NC2CCCCC2)cc(OC)c1 | inactive | < 20 | – | –
COc1cccc(/C=C/C(=O)N[C@@H](COC(=O)c2ccccc2)C(=O)NC2CCCCC2)c1 | 36% | < 20 | – | –
